T1: Angiotensin-converting enzyme (Rattus norvegicus, UniProt P47820)
T1 sequence (P47820 whole entry): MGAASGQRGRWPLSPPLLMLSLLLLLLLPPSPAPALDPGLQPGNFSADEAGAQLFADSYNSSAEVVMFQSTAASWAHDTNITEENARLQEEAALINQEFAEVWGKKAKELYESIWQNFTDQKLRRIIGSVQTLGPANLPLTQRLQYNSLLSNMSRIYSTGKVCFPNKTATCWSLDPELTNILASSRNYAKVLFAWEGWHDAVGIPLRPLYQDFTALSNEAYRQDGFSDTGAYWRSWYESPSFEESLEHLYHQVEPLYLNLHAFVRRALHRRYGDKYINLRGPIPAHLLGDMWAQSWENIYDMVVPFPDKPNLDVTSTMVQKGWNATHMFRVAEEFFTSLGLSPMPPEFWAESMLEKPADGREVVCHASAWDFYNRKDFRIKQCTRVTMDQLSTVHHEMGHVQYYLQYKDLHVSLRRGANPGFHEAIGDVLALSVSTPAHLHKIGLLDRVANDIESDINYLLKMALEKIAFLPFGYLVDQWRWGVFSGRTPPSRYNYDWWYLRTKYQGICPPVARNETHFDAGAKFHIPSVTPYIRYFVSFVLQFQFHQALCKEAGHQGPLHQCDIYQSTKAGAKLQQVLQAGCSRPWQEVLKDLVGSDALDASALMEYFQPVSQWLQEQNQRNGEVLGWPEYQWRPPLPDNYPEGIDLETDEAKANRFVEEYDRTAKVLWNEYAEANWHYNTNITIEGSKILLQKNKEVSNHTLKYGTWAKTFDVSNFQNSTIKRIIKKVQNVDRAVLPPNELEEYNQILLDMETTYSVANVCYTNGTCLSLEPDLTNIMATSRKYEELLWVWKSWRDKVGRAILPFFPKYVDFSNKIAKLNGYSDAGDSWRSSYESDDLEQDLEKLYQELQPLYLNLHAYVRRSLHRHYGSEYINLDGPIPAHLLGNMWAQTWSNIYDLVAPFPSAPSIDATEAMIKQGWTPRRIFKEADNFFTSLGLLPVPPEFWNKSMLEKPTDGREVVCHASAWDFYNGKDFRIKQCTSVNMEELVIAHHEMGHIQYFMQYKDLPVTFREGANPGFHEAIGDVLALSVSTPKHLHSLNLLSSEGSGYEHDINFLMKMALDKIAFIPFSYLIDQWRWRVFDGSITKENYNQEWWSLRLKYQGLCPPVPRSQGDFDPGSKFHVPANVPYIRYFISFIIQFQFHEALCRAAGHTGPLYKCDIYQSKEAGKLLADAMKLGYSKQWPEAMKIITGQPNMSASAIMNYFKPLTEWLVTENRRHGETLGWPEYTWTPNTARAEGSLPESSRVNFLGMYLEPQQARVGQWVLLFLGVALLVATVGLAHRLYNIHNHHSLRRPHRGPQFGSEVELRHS

B1: Angiotensin-converting enzyme (Rattus norvegicus), P47820 (protein)
chain: MGAASGQRGRWPLSPPLLMLSLLLLLLLPPSPAPALDPGLQPGNFSADEAGAQLFADSYNSSAEVVMFQSTAASWAHDTNITEENARLQEEAALINQEFAEVWGKKAKELYESIWQNFTDQKLRRIIGSVQTLGPANLPLTQRLQYNSLLSNMSRIYSTGKVCFPNKTATCWSLDPELTNILASSRNYAKVLFAWEGWHDAVGIPLRPLYQDFTALSNEAYRQDGFSDTGAYWRSWYESPSFEESLEHLYHQVEPLYLNLHAFVRRALHRRYGDKYINLRGPIPAHLLGDMWAQSWENIYDMVVPFPDKPNLDVTSTMVQKGWNATHMFRVAEEFFTSLGLSPMPPEFWAESMLEKPADGREVVCHASAWDFYNRKDFRIKQCTRVTMDQLSTVHHEMGHVQYYLQYKDLHVSLRRGANPGFHEAIGDVLALSVSTPAHLHKIGLLDRVANDIESDINYLLKMALEKIAFLPFGYLVDQWRWGVFSGRTPPSRYNYDWWYLRTKYQGICPPVARNETHFDAGAKFHIPSVTPYIRYFVSFVLQFQFHQALCKEAGHQGPLHQCDIYQSTKAGAKLQQVLQAGCSRPWQEVLKDLVGSDALDASALMEYFQPVSQWLQEQNQRNGEVLGWPEYQWRPPLPDNYPEGIDLETDEAKANRFVEEYDRTAKVLWNEYAEANWHYNTNITIEGSKILLQKNKEVSNHTLKYGTWAKTFDVSNFQNSTIKRIIKKVQNVDRAVLPPNELEEYNQILLDMETTYSVANVCYTNGTCLSLEPDLTNIMATSRKYEELLWVWKSWRDKVGRAILPFFPKYVDFSNKIAKLNGYSDAGDSWRSSYESDDLEQDLEKLYQELQPLYLNLHAYVRRSLHRHYGSEYINLDGPIPAHLLGNMWAQTWSNIYDLVAPFPSAPSIDATEAMIKQGWTPRRIFKEADNFFTSLGLLPVPPEFWNKSMLEKPTDGREVVCHASAWDFYNGKDFRIKQCTSVNMEELVIAHHEMGHIQYFMQYKDLPVTFREGANPGFHEAIGDVLALSVSTPKHLHSLNLLSSEGSGYEHDINFLMKMALDKIAFIPFSYLIDQWRWRVFDGSITKENYNQEWWSLRLKYQGLCPPVPRSQGDFDPGSKFHVPANVPYIRYFISFIIQFQFHEALCRAAGHTGPLYKCDIYQSKEAGKLLADAMKLGYSKQWPEAMKIITGQPNMSASAIMNYFKPLTEWLVTENRRHGETLGWPEYTWTPNTARAEGSLPESSRVNFLGMYLEPQQARVGQWVLLFLGVALLVATVGLAHRLYNIHNHHSLRRPHRGPQFGSEVELRHS

Substrate: CN(CC(=O)NO)C(=O)C1CCCCC1C(=O)O
Assay: Michaelis-Menten's constant for the hydrolysis of hippuryl-glycyl-glycine by rat serum ACE
Format: cell-free
Settings: not given
How it was run: (§1)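 For rat serum ACE kinetics, the dependence of hippurylglycylglycine hydrolysis rate on substrate concentration was measured at increasing inhibitor concentrations. Apparent Km and Vmax were derived for each inhibitor level.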

Molecule | Km [mM]
B1 | 21

Species on record: Rattus norvegicus
Assay: Maximum rate for the hydrolysis of hippuryl-glycyl-glycine by rat serum ACE at the concentration of 6 nM (mean +/- SEM)
Format: ADME
Settings: 0.006 µM
How it was run: as §1

Molecule | Vmax [uM min-1 ml-1]
CN(CC(=O)NO)C(=O)C1CCCCC1C(=O)O (stereo in doubt; 21a) | 1.16

Species on record: Rattus norvegicus
Assay: Maximum rate for the hydrolysis of hippuryl-glycyl-glycine by rat serum ACE at the concentration of 12 nM
Format: ADME
Settings: 0.012 µM
How it was run: as §1

Molecule | Vmax [uM min-1 ml-1]
CN(CC(=O)NO)C(=O)C1CCCCC1C(=O)O (stereo in doubt; 21a) | 1.36

Substrate: CN(CC(=O)NO)C(=O)C1CCCCC1C(=O)O
Assay: Michaelis-Menten's constant for the hydrolysis of hippuryl-glycyl-glycine by rat serum Angiotensin I Converting Enzyme at the concentration of 6 nM
Format: cell-free
Settings: not given
How it was run: as §1

Molecule | Km [mM]
B1 | 62

Substrate: CN(CC(=O)NO)C(=O)C1CCCCC1C(=O)O
Assay: Michaelis-Menten's constant for the hydrolysis of hippuryl-glycyl-glycine by rat serum ACE at the concentration of 12 nM
Format: cell-free
Settings: not given
How it was run: as §1

Molecule | Km [mM]
B1 | 129

Species on record: Rattus norvegicus
Assay: Maximum rate for the hydrolysis of hippuryl-glycyl-glycine by rat serum ACE
Format: ADME
Settings: not given
How it was run: as §1

Molecule | Vmax [uM min-1 ml-1]
CN(CC(=O)NO)C(=O)C1CCCCC1C(=O)O (stereo in doubt; 21a) | 1.31

Substrate: CN(CC(=O)NO)C(=O)C1CCCCC1C(=O)O
Assay: Michaelis-Menten's constant for the hydrolysis of hippuryl-glycyl-glycine by rat serum ACE at the concentration of 3 nM
Settings: not given
How it was run: as §1

Molecule | Km [mM]
B1 | 43

Target: T1, Angiotensin-converting enzyme
Assay: In vitro inhibitory activity against rat serum angiotensin I converting enzyme using hippuryl-glycyl-glycine as substrate
Format: cell-free
Settings: not given

Molecule | IC50 [nM]
CCCN(CC(=O)NO)C(=O)C1CCCCC1C(=O)O (cis isomer) | 400
CN(CC(=O)NO)C(=O)C1CCCCC1C(=O)O (cis isomer) | 12
CC(CC(=O)NO)C(=O)N1CCC[C@H]1C(=O)O (stereo partly specified) | 600
O=C(O)C1CCCC1C(=O)NCCS (stereo unspecified) | 11000
CCCN(CC(=O)NO)C(=O)C1CCCCC1C(=O)O (trans isomer) | 150
CN(CC(=O)NO)C(=O)C1CCCCC1C(=O)O (stereo in doubt; 21b) | 1800
O=C(O)C1CCCCC1C(=O)CCS (trans isomer) | 1700
CCN(CC(=O)NOCc1ccccc1)C(=O)C1CCCCC1C(=O)O (cis isomer) | > 150000
CN(CC(=O)O)C(=O)C1CCCCC1C(=O)O (cis isomer) | > 150000
CCN(CC(=O)O)C(=O)C1CCCCC1C(=O)O (stereo in doubt; 7d) | 75000
CCN(CC(=O)NO)C(=O)C1CCCCC1C(=O)O (stereo in doubt; 10g) | 18
CCN(CC(=O)NO)C(=O)C1CCCCC1C(=O)O (stereo in doubt; 21c) | 28
O=C(O)CNC(=O)C1CCCCC1C(=O)O (stereo unspecified) | > 150000
O=C(O)CCC(=O)N1CCCC1C(=O)O (stereo unspecified) | 624000
CCN(CC(=O)O)C(=O)C1CCCCC1C(=O)O (stereo in doubt; 7e) | 97000
O=C(O)C1CCCCC1C(=O)NCCS (trans isomer) | > 150000
O=C(O)C1CCCCC1C(=O)NCCS (stereo in doubt; 8b) | 10000
O=C(CNC(=O)C1CCCCC1C(=O)O)NO (cis isomer) | 3000
CN(CC(=O)NOCc1ccccc1)C(=O)C1CCCC1C(=O)O (stereo unspecified) | > 150000

Molecule | IC50 [nM]
CN(CC(=O)NOCc1ccccc1)C(=O)C1CCCCC1C(=O)O (stereo in doubt; 9e) | > 150000
CCN(CC(=O)NO)C(=O)C1CCCCC1C(=O)O (stereo in doubt; 16c) | 2900
CCN(CC(=O)NO)C(=O)C1CCCCC1C(=O)O (trans isomer) | 14
O=C(CNC(=O)C1CCCCC1C(=O)O)NO (trans isomer) | 1500
CCN(CC(=O)NOCc1ccccc1)C(=O)C1CCCCC1C(=O)O (trans isomer) | > 150000
O=C(CNC(=O)C1CCCCC1C(=O)O)NOCc1ccccc1 (cis isomer) | > 150000
CN(CC(=O)NOCc1ccccc1)C(=O)C1CCCCC1C(=O)O (cis isomer) | > 150000
CCN(CC(=O)NO)C(=O)C1CCCCC1C(=O)O (stereo in doubt; 21d) | 2900
CC(C)N(CC(=O)NO)C(=O)C1CCCCC1C(=O)O (trans isomer) | 500
CN(CC(=O)NO)C(=O)C1CCCCC1C(=O)O (stereo in doubt; 16b) | 24
CN(CC(=O)NO)C(=O)C1CCCCC1C(=O)O (stereo in doubt; 16a) | 23500
CCCN(CC(=O)O)C(=O)C1CCCCC1C(=O)O (stereo unspecified) | > 150000
O=C(O)C1CCCCC1C(=O)CCS (stereo unspecified) | 1400
O=C(CNC(=O)C1CCCCC1C(=O)O)NOCc1ccccc1 (stereo in doubt; 9b) | > 150000
CN(CC(=O)NO)C(=O)C1CCCCC1C(=O)O (stereo in doubt; 21a) | 7
CCN(CC(=O)O)C(=O)C1CCCC1C(=O)O (cis isomer) | > 150000
CN(CC(=O)NO)C(=O)C1CCCC1C(=O)O (stereo unspecified) | 1400
CCN(CC(=O)NO)C(=O)C1CCCCC1C(=O)O (cis isomer) | 57
CN(CC(=O)NO)C(=O)C1CCCCC1C(=O)O (trans isomer) | 45

Species on record: Rattus norvegicus
Assay: Maximum rate for the hydrolysis of hippuryl-glycyl-glycine by rat serum ACE at the concentration of 3 nM
Format: ADME
Settings: 0.003 µM
How it was run: as §1

Molecule | Vmax [uM min-1 ml-1]
CN(CC(=O)NO)C(=O)C1CCCCC1C(=O)O (stereo in doubt; 21a) | 1.25
